Experiment [1] addresses T1, P2Y purinoceptor 2 (Homo sapiens, UniProt P41231). The experiment is described as follows: Agonist activity at human P2Y2 receptor expressed in human 1321N1 cells assessed as stimulation of [3H]inositol phosphate accumulation by liquid scintillation counting. It counts as functional, cell-based. The procedure, abridged:
(§1)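 Stable 1321N1 lines made by retroviral expression of each human receptor (parent cells lack P2YRs), seeded at 20000 cells/well two days ahead. Labelled 16 h with 1.0 μCi [3H]myo-inositol in serum-free, inositol-free DMEM. Agonist given in 100 mM Hepes pH 7.3/HBSS with 50 mM LiCl for 30 min at 37 °C. Stopped with ice-cold 50 mM formic acid, then neutralised. Total inositol phosphates taken off Dowex AG1-X8 and counted by scintillation.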

Experiment [2] has as its target T2, P2Y purinoceptor 4 (Homo sapiens, UniProt P51582). The experiment can be described thus: Agonist activity at human P2Y4 receptor expressed in human 1321N1 cells assessed as stimulation of [3H]inositol phosphate accumulation by liquid scintillation counting. Type of experiment: functional, cell-based. The procedure, abridged:
as §1

Experiment [3] concerns the target T3, P2Y purinoceptor 6 (Homo sapiens, UniProt Q15077). The experiment is described as follows: Agonist activity at human P2Y6 receptor expressed in human 1321N1 cells assessed as stimulation of [3H]inositol phosphate accumulation by liquid scintillation counting. Type of experiment: functional, cell-based. Put shortly: as §1
Experiment [4] addresses T3, P2Y purinoceptor 6. The experiment can be described thus: Binding affinity to human P2Y6 receptor expressed in human 1321N1 cells assessed as fluorescence intensity at 100 nM for 30 mins by flow cytometry (FCM) binding assay in presence of 100 uM ecto-nucleotidase inhibitor alpha, beta-methylene-adenosine 5'-diphosphate. Type of experiment: cell-based. Put shortly: (§2)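 P2Y6R-1321N1 cells grown in DMEM with 5% FBS, used at 80% confluence. Preincubated 30 min with 100 μM α,β-methylene-ADP plus 10 μM competing ligand, then 100 nM fluorescent ligand for 20–30 min. Cells washed three times in ice-cold DPBS, detached with 0.2% EDTA and analysed by flow cytometry (FL-4 channel, 10,000 events). MFI corrected for autofluorescence and expressed relative to ligand alone (100%); n = 4, mean ± SEM.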
(In flow cytometry, cells or beads pass a laser one at a time.)

In experiment [5] the target is T3, P2Y purinoceptor 6. The experiment can be described thus: Binding affinity to human P2Y6 receptor expressed in human 1321N1 cells assessed as fluorescence intensity at 100 nM for 30 mins by flow cytometry (FCM) binding assay in presence of 10 uM MRS2179 P2Y1R-selective antagonist. Type of experiment: cell-based. The procedure, abridged:
as §2

For experiment [6], the target named is T3, P2Y purinoceptor 6. The experiment can be described thus: Binding affinity to human P2Y6 receptor expressed in human 1321N1 cells assessed as fluorescence intensity at 100 nM for 30 mins by flow cytometry (FCM) binding assay in presence of 10 uM MRS2578 noncompetitive antagonist. It counts as cell-based. Put shortly:
as §2

Experiment [7] deals with T3, P2Y purinoceptor 6. The experiment can be described thus: Binding affinity to human P2Y6 receptor expressed in human 1321N1 cells assessed as fluorescence intensity at 100 nM for 30 mins by flow cytometry (FCM) binding assay in presence of 10 uM suramin competitive antagonist. It counts as cell-based. Put shortly: as §2
For experiment [8], the target named is T3, P2Y purinoceptor 6. The experiment can be described thus: Binding affinity to human P2Y6 receptor expressed in human 1321N1 cells assessed as fluorescence intensity at 100 nM for 30 mins by flow cytometry (FCM) binding assay in presence of 10 uM P1-(uridine 5'-)-P4-(N4-methoxycytidine5'-)[…] selective dinucleotide agonist. Type of experiment: cell-based. Put shortly: as §2

Experiment [9] addresses T3, P2Y purinoceptor 6. The experiment can be described thus: Binding affinity to human P2Y6 receptor expressed in human 1321N1 cells assessed as fluorescence intensity at 1 uM for 30 mins by fluorescence microscopy in presence of 10 uM MRS2578 noncompetitive antagonist. It counts as cell-based. Put shortly: (§3)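 P2Y6R-1321N1 cells on glass coverslips at 80% confluence, given fresh medium and, where stated, 10 μM noncompetitive antagonist MRS2578 for 30 min at 37 °C. Fluorescent ligand then added to 1 μM final for 30 min at 37 °C. Cells washed with ice-cold PBS, mounted and imaged by fluorescence microscopy.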

The target of experiment [10] is T3, P2Y purinoceptor 6. The experiment can be described thus: Binding affinity to human P2Y6 receptor expressed in human 1321N1 cells assessed as fluorescence intensity at 1 uM for 30 mins by fluorescence microscopy. Type of experiment: cell-based. Put shortly:
as §3

Experiment [11] concerns the target T1, P2Y purinoceptor 2. The experiment is described as follows: Agonist activity at human P2Y2 receptor expressed in human 1321N1 cells by functional assay. It counts as cell-based. The procedure, abridged:
as §1

Experiment [12] deals with T2, P2Y purinoceptor 4. The experiment is described as follows: Agonist activity at human P2Y4 receptor expressed in human 1321N1 cells by functional assay. Type of experiment: cell-based. The procedure, abridged:
as §1

For experiment [13], the target named is T3, P2Y purinoceptor 6. The experiment is described as follows: Agonist activity at human P2Y6 receptor expressed in human 1321N1 cells by functional assay. It counts as cell-based. The procedure, abridged: as §1

The source made the active and inactive calls. No cut-off for these calls is given here.

T2 sequence (P51582 whole entry): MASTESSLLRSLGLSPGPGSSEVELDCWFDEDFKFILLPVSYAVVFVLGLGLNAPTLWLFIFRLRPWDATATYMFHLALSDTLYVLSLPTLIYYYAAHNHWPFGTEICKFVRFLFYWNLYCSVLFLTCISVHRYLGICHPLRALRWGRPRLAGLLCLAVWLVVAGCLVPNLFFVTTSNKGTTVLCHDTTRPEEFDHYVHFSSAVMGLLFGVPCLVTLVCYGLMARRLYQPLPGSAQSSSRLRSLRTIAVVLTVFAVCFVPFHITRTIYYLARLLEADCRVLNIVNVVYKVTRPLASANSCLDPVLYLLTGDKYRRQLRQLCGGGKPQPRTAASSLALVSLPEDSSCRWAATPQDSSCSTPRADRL
T1 sequence (P41231 whole entry): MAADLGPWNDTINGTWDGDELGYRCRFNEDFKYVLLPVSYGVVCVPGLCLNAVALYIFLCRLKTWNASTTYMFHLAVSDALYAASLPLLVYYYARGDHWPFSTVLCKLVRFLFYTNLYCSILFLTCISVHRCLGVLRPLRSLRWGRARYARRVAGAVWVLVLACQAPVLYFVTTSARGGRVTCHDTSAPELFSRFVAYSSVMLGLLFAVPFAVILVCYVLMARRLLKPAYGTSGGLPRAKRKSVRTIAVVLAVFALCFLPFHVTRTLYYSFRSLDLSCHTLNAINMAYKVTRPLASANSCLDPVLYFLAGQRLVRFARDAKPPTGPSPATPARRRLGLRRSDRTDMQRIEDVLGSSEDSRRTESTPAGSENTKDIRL
T3 sequence (Q15077 whole entry): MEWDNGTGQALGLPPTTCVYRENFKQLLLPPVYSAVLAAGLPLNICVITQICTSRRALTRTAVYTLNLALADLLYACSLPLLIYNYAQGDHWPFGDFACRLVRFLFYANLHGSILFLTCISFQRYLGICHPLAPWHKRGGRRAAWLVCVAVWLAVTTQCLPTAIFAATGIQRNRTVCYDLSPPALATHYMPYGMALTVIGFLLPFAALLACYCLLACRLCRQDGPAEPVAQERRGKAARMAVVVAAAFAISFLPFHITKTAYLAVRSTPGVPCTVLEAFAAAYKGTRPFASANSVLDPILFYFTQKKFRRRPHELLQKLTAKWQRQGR

Take `C#CCCNC(=O)COc1ccc(CCCO/N=c2/ccn([C@@H]3O[C@H](COP(=O)(O)OP(=O)(O)OP(=O)(O)O)[C@@H](O)[C@H]3O)c(=O)[nH]2)cc1`: the EC50 in experiment [1] was 109 nM; in [2], 40 nM; in experiment [3], 183 nM.

`O=c1[nH]/c(=N\OCCCc2cccc(F)c2)ccn1[C@@H]1O[C@H](COP(=O)(O)OP(=O)(O)OP(=O)(O)O)[C@@H](O)[C@H]1O`: the half-maximal effective concentration (EC50) in experiment [1] was 190 nM; in experiment [2] it was 100 nM; in experiment [3] it was 539 nM.

Turning to `O=c1[nH]/c(=N\OCCCc2cccc([N+](=O)[O-])c2)ccn1[C@@H]1O[C@H](COP(=O)(O)OP(=O)(O)OP(=O)(O)O)[C@@H](O)[C@H]1O`, the results for the EC50 in experiment [1], in experiment [2] and in [3] were 457 nM, 95 nM and 9700 nM, respectively.

Turning to `O=C(CCCCCNC(=O)COc1ccc(/C=C/c2ccc3n2[B-](F)(F)[N+]2=C(c4cccs4)C=CC2=C3)cc1)NCCCn1cc(CCNC(=O)COc2ccc(CCCO/N=c3/ccn([C@@H]4O[C@H](COP(=O)(O)OP(=O)(O)OP(=O)(O)O)[C@@H](O)[C@H]4O)c(=O)[nH]3)cc2)nn1`, the EC50 turned out to be 66 nM in experiment [1], 70 nM in experiment [2] and 23 nM in experiment [3]. Moreover, the result in experiment [4], in experiment [5], in experiment [9] and in experiment [10] was Active. Further, the outcome in experiment [6], in experiment [7] and in experiment [8] was inactive.

Take `O=c1[nH]/c(=N\OCCCc2ccc(F)cc2)ccn1[C@@H]1O[C@H](COP(=O)(O)OP(=O)(O)OP(=O)(O)O)[C@@H](O)[C@H]1O`: the EC50 in experiment [1] stood at 547 nM; in experiment [2], 105 nM; in [3], 1210 nM.

For `O=C(O)CCCO/N=c1/ccn([C@@H]2O[C@H](COP(=O)(O)OP(=O)(O)OP(=O)(O)O)[C@@H](O)[C@H]2O)c(=O)[nH]1`, the half-maximal effective concentration (EC50) amounted to 299 nM in experiment [1], 470 nM in experiment [2] and 697 nM in [3].

As to `O=c1[nH]/c(=N\OCCCc2cccc(I)c2)ccn1[C@@H]1O[C@H](COP(=O)(O)OP(=O)(O)OP(=O)(O)O)[C@@H](O)[C@H]1O`, the EC50 in experiment [1] worked out at 325 nM; in experiment [2], 114 nM; in experiment [3], 299 nM.

`O=c1[nH]/c(=N\OCCCc2ccc(Br)cc2)ccn1[C@@H]1O[C@H](COP(=O)(O)OP(=O)(O)OP(=O)(O)O)[C@@H](O)[C@H]1O`: the concentration giving a half-maximal response (EC50) turned out to be 350 nM in [1], 141 nM in [2] and 225 nM in experiment [3].

Turning to `O=c1[nH]/c(=N\OCCCc2ccncc2)ccn1[C@@H]1O[C@H](COP(=O)(O)OP(=O)(O)OP(=O)(O)O)[C@@H](O)[C@H]1O`, the concentration giving a half-maximal response (EC50) in experiment [1] amounted to 285 nM; in [2], 250 nM; in experiment [3], 4280 nM.

`O=c1[nH]/c(=N\OCCCc2ccc(I)cc2)ccn1[C@@H]1O[C@H](COP(=O)(O)OP(=O)(O)OP(=O)(O)O)[C@@H](O)[C@H]1O`: the EC50 in [1] came to 187 nM; in experiment [2], 91 nM; in [3], 90 nM.

On to `O=c1[nH]/c(=N\OCCCc2cccnc2)ccn1[C@@H]1O[C@H](COP(=O)(O)OP(=O)(O)OP(=O)(O)O)[C@@H](O)[C@H]1O`, for which the 50% effective concentration (EC50) in [1] came to 327 nM; in experiment [2], 300 nM; in experiment [3], 2950 nM.

For `N#CC(CCO/N=c1/ccn([C@@H]2O[C@H](COP(=O)(O)OP(=O)(O)OP(=O)(O)O)[C@@H](O)[C@H]2O)c(=O)[nH]1)(c1ccccc1)c1ccccc1`, the values for the concentration for a half-maximal effect (EC50) in experiment [1], in experiment [2] and in experiment [3] were 934 nM, 47 nM and 177 nM, respectively.

For `O=c1[nH]/c(=N\OCCOc2ccccc2)ccn1[C@@H]1O[C@H](COP(=O)(O)OP(=O)(O)OP(=O)(O)O)[C@@H](O)[C@H]1O`, the EC50 in experiment [1] was 3400 nM; in experiment [2], 430 nM; in experiment [3], 1780 nM.

For the compound `COc1ccc(CCCO/N=c2/ccn([C@@H]3O[C@H](COP(=O)(O)OP(=O)(O)OP(=O)(O)O)[C@@H](O)[C@H]3O)c(=O)[nH]2)cc1`, the 50% effective concentration (EC50) was 47 nM in experiment [1], 23 nM in experiment [2] and 277 nM in [3].

Regarding `O=c1ccn([C@@H]2O[C@H](COP(=O)(O)OP(=O)(O)OP(=O)(O)OP(=O)(O)OC[C@H]3O[C@@H](n4cc/c(=N/OCCCc5ccccc5)[nH]c4=O)[C@H](O)[C@@H]3O)[C@@H](O)[C@H]2O)c(=O)[nH]1`, the EC50 is 389 nM in [11], 93 nM in [12] and 332 nM in [13].

On to `O=c1[nH]/c(=N\OCCCc2ccccc2)ccn1[C@@H]1O[C@H](COP(=O)(O)OP(=O)(O)OP(=O)(O)OP(=O)(O)OC[C@H]2O[C@@H](n3cc/c(=N/OCCCc4ccccc4)[nH]c3=O)[C@H](O)[C@@H]2O)[C@@H](O)[C@H]1O`, for which the EC50 is > 10000 nM in experiment [11], 1330 nM in experiment [12] and > 10000 nM in experiment [13].

For `C#CCCCO/N=c1/ccn([C@@H]2O[C@H](COP(=O)(O)OP(=O)(O)OP(=O)(O)O)[C@@H](O)[C@H]2O)c(=O)[nH]1`, the EC50 in experiment [1] turned out to be 168 nM; in [2] it was 410 nM; in [3] it was 3000 nM.

As to `O=c1[nH]/c(=N\OCCCc2ccc([N+](=O)[O-])cc2)ccn1[C@@H]1O[C@H](COP(=O)(O)OP(=O)(O)OP(=O)(O)O)[C@@H](O)[C@H]1O`, the 50% effective concentration (EC50) was found to be 458 nM in experiment [1], 84 nM in experiment [2] and 1330 nM in [3].

As for `N=c1ccc2c(-c3ccc(C(=O)NCCCCCCn4cc(CCNC(=O)COc5ccc(CCCO/N=c6/ccn([C@@H]7O[C@H](COP(=O)(O)OP(=O)(O)OP(=O)(O)O)[C@@H](O)[C@H]7O)c(=O)[nH]6)cc5)nn4)cc3C(=O)O)c3ccc(N)c(S(=O)(=O)O)c3oc-2c1S(=O)(=O)O`, the results for the concentration giving a half-maximal response (EC50) in experiment [1], in experiment [2] and in experiment [3] were 577 nM, 200 nM and 334 nM, respectively.

Regarding `O=c1[nH]/c(=N\OCCCCc2ccccc2)ccn1[C@@H]1O[C@H](COP(=O)(O)OP(=O)(O)OP(=O)(O)O)[C@@H](O)[C@H]1O`, the values for the EC50 in [1], in [2] and in experiment [3] were 214 nM, 54 nM and 251 nM, respectively.

Turning to `O=c1[nH]/c(=N\OCCCc2ccsc2)ccn1[C@@H]1O[C@H](COP(=O)(O)OP(=O)(O)OP(=O)(O)O)[C@@H](O)[C@H]1O`, the EC50 was determined as 103 nM in experiment [1], 20 nM in [2] and 164 nM in [3].

For `O=c1[nH]/c(=N\OCCCc2ccc3ccccc3c2)ccn1[C@@H]1O[C@H](COP(=O)(O)OP(=O)(O)OP(=O)(O)O)[C@@H](O)[C@H]1O`, the values for the EC50 in experiment [1], in experiment [2] and in experiment [3] were 139 nM, 128 nM and 90 nM, respectively.

The term EC50 denotes the concentration needed to bring the measured effect to its halfway point.

The record behind these values is ChEMBL document CHEMBL3259562, “4-Alkyloxyimino derivatives of uridine-5'-triphosphate: distal modification of potent agonists as a strategy for molecular probes of P2Y2, P2Y4, and P2Y6 receptors” (J Med Chem, 2014).
